SMILES strings stand for the structures.

The data set in a line: Toxicity liver stage against HepG2, at 10uM. It is filed as cell-based. Also noted: test concentration 10 uM, cell line HepG2-A16-CD81EGFP. To be noted: human, HepG2-A16-CD81EGFP cells; read-out: INHIBITION
In a few lines:
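Uninfected HepG2-A16-CD81EGFP cells, 3 × 10^3 per well, 1536-well, plated on prespotted compound at 10 μM final, parasite-free screening media added to match infected plates; puromycin 10 μM positive, DMSO 0.5% negative; run in parallel with 48 h PbLuc assay at 37 °C, 5% CO2; viability by CellTiter-Glo luminescence, normalized to controls.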
In the case of `F[C@@H]1CN(CC2CCCCC2)C[C@@H]1OCc1nc2ccccc2o1`, the cytotoxicity at 10 µM stood at 1.9%.

Take `NC(=O)c1cc2c(nc1Oc1ccccc1CN1CCCCC1)CCC2`: the cytotoxicity at 10 µM was found to be 3.71%.

With `Cc1sc2nc(CCN)nc(N(C)CCCC3CCCO3)c2c1C` (stereo unspecified), the cytotoxicity at 10 µM is -6.01%.

Take `Cc1ccccc1-n1cnc(Cl)c1C(=O)O`: the cytotoxicity at 10 µM is -4.11%.

Take `Cc1nc(C)c2c(n1)CCN(Cc1ccco1)CC2`: the cytotoxicity at 10 µM was -0.141%.

Regarding `C=C(C)COc1ccccc1CNCCc1c[nH]cn1`, the cytotoxicity at 10 µM was -2.21%.

Regarding `CC(Nc1ccc(N2C(=O)CCCC2=O)cc1)c1ccc(C#N)cc1` (stereo unspecified), the cytotoxicity at 10 µM was determined as 8.71%.

Turning to `Cc1ccc(S(=O)(=O)N2CCCC(c3n[nH]cc3C(=O)N(C)C)C2)cc1` (stereo unspecified), the cytotoxicity at 10 µM stood at 6.91%.

Turning to `CC(C)n1cc(S(=O)(=O)N2CCCCCC2)cn1`, the cytotoxicity at 10 µM is 10%.

Consider `Cc1ccccc1-c1cncc(C2CCN(C)CC2)n1`, for which the cytotoxicity at 10 µM was -6.13%.

Take `Cc1ccc(OC2(C(=O)O)CCN(C(=O)c3ccsc3)CC2)cn1`: the cytotoxicity at 10 µM was -4.09%.

In the case of `CC(CCc1ccc(O)cc1)NC1CCN(C(=O)C(C)C)CC1` (stereo unspecified), the cytotoxicity at 10 µM was -4.89%.

As for `CCc1n[nH]c(C(=O)N2CCN(c3ccc4ccccc4c3)CC2)c1C`, the cytotoxicity at 10 µM was -3.03%.

As to `Cc1cc(C)c(S(N)(=O)=O)cc1C(=O)NCC1Cc2ccccc2O1` (stereo unspecified), the cytotoxicity at 10 µM is -4.53%.

On to `Cc1cccc(-c2cc(-c3c(C)nn(CCO)c3C)c(C#N)c(N)n2)c1`, for which the cytotoxicity at 10 µM stood at 20.2%.

For `CC(C)c1n[nH]c(C(=O)Nc2cc[nH]n2)c1Br`, the cytotoxicity at 10 µM was -9.73%.

As to `CCn1cc(S(=O)(=O)N2CCCC3(CC=CNC3=O)C2)c(C)n1` (stereo unspecified), the cytotoxicity at 10 µM was -7.56%.

As to `COc1ccsc1C(=O)Nc1cc(CN2CCOCC2)ccc1C`, the cytotoxicity at 10 µM is -0.0813%.

In the case of `COc1cccc(CN(C)Cc2nc3c(cnn3C)c(=O)[nH]2)c1OC`, the cytotoxicity at 10 µM is -4.28%.

As to `c1cnn(CC2CN(Cc3nc(-c4ccsc4)no3)CCO2)c1` (stereo unspecified), the cytotoxicity at 10 µM is -8.06%.

Regarding `O=C(NCc1cc[nH]n1)N1CCCCC(N2CCCC2)C1` (stereo unspecified), the cytotoxicity at 10 µM is -11.5%.

For the molecule `CC(=O)N1CCC(C(=O)c2cc(C)cnc2N)CC1`, the cytotoxicity at 10 µM was -0.0531%.

For `Cc1ncc(CN2CCCN(Cc3noc(C4CC4)n3)CC2)s1`, the cytotoxicity at 10 µM was -8.57%.

For the molecule `CCOC1CCCN(C(=O)Nc2cnn(CC(F)F)c2)C1` (stereo unspecified), the cytotoxicity at 10 µM was -1.84%.

As to `O=C(NCc1ccccc1Cn1cncn1)C1CCC1`, the cytotoxicity at 10 µM is -4.43%.

For the molecule `CN(C)C(C(=O)N1CCCN(C(=O)C2CCC2)CC1)c1ccccc1F` (stereo unspecified), the cytotoxicity at 10 µM is -2.11%.

As to `Cc1ccc(N2C[C@H]3CCC[C@@H](CN(C)C)[C@H]3C2)nn1`, the cytotoxicity at 10 µM is 8.82%.

With `O=c1cc(C2CCNCC2)nc(Cc2cccc(Cl)c2)[nH]1`, the cytotoxicity at 10 µM was -0.869%.

For `CCN(C)Cc1n[nH]c(=O)n1-c1ccc(C)c(C)c1`, the cytotoxicity at 10 µM amounted to 6.27%.

`Cc1ccc(NC2CCN(C(=O)C(C(C)C)n3cncn3)CC2)nn1` (stereo unspecified): the cytotoxicity at 10 µM was -3.01%.

Turning to `CC(CNC(=O)N1CCC(CO)CC1)Cc1cccs1` (stereo unspecified), the cytotoxicity at 10 µM is -8.52%.

Regarding `CCCNC(=O)c1cc(C2CCCN(Cc3ccccn3)C2)no1` (stereo unspecified), the cytotoxicity at 10 µM was -32%.

`CC(=O)N1CCCC(c2ccc(CO)c(-c3c(C)noc3C)n2)C1` (stereo unspecified): the cytotoxicity at 10 µM is -4.09%.

On to `N#Cc1ccccc1OCCN1CCCCC1Cn1cncn1` (stereo unspecified), for which the cytotoxicity at 10 µM is -6.04%.

Take `CCn1nnnc1-c1cccc(NCc2nc(C)ccc2O)c1`: the cytotoxicity at 10 µM was -1.71%.

Consider `O[C@H]1[C@H](n2cc(-c3cccnc3)nn2)c2ccccc2C12CCNCC2`, for which the cytotoxicity at 10 µM was -10.5%.

Consider `O=C(c1ccccn1)N1CC[C@H]2C(=O)N(c3ccsc3)CCO[C@H]2C1`, for which the cytotoxicity at 10 µM worked out at 11.6%.

Turning to `Cc1c(CN2Cc3nccn3CC2c2ccccc2)cnn1C` (stereo unspecified), the cytotoxicity at 10 µM was -1.13%.

For `O=C(N1CCCC(n2cncn2)C1)C1(c2ccccc2F)CCCC1` (stereo unspecified), the cytotoxicity at 10 µM was -4.24%.

As to `Cc1ccc(S(=O)(=O)NCC2CNCCOC2)cc1Cl` (stereo unspecified), the cytotoxicity at 10 µM came out at 0.858%.

Regarding `Fc1ccc(CN2CCC3(CC2)CN(c2ccccn2)CCO3)cc1`, the cytotoxicity at 10 µM is -0.359%.

Consider `Nc1nc2nc(C3CCCN(C(=O)c4cscn4)C3)ccc2s1` (stereo unspecified), for which the cytotoxicity at 10 µM was -1.44%.

For `O=C(NCC(F)(F)C(F)F)c1ccncc1`, the cytotoxicity at 10 µM came to 10.3%.

Turning to `CC(C)CCN(C(=O)c1cc2c([nH]c1=O)CCCC2=O)C1CC1`, the cytotoxicity at 10 µM is -2.98%.

Consider `Cc1c(C(=O)NCCC(=O)N2CCOCC2)oc2c(C)cccc12`, for which the cytotoxicity at 10 µM is -1.96%.

For `CCC(CO)N(Cc1ccsc1)CC1CC1` (stereo unspecified), the cytotoxicity at 10 µM turned out to be 11.5%.

Take `CN(Cc1ccc(N2CCOCC2)cc1)C(=O)Cn1cccnc1=O`: the cytotoxicity at 10 µM is -18.4%.

For `Cc1ccc(OCC(=O)Nc2ncccc2OC(F)F)cc1`, the cytotoxicity at 10 µM worked out at 6.42%.

On to `CSc1ccc(CCN2CCN([C@H]3CCCC[C@@H]3O)CC2)cc1`, for which the cytotoxicity at 10 µM was -3.38%.

Regarding `Cc1cc(CNS(=O)(=O)CCCC#N)ccc1N(C)C`, the cytotoxicity at 10 µM is -5.18%.

Take `N#Cc1ccc(CN(CCF)Cc2cccc(F)c2)cc1`: the cytotoxicity at 10 µM was -4.11%.

On to `CSCC(C)(O)CNC(=O)Nc1cc(C)cc(C)c1` (stereo unspecified), for which the cytotoxicity at 10 µM is -3.24%.

On to `Cc1nc(CN2C(=O)COC3(CCN(CC4CC4)CC3)C2C)cs1` (stereo unspecified), for which the cytotoxicity at 10 µM was -131%.

Consider `CC(C)COC(C)C(=O)N1CCC(C)CC1` (stereo unspecified), for which the cytotoxicity at 10 µM came to 2.95%.

Turning to `O=C(c1cncc(Br)c1)N1CCCc2ccc(F)cc21`, the cytotoxicity at 10 µM is -1.01%.

For `CCC(CO)NC(=O)Cc1ccc(NC(=O)CC2=CCCCC2)cc1` (stereo unspecified), the cytotoxicity at 10 µM was 0.571%.

For `CCOC(=O)[C@@H]1[C@@H](c2ccccc2)CN2CCN(C(C)=O)C[C@H]12`, the cytotoxicity at 10 µM turned out to be 9.28%.

Consider `Cn1nc2c(cc1=O)CN(c1ncnc3sccc13)CC2`, for which the cytotoxicity at 10 µM was found to be 7.97%.

`NCc1cn(-c2ccccc2C(=O)NCc2cccc(Cl)c2)cn1`: the cytotoxicity at 10 µM turned out to be 4.14%.

As for `CC(C)c1nccc(N2CCN(CC(=O)N3CCOCC3)CC2)n1`, the cytotoxicity at 10 µM was -8.68%.

As to `CN(Cc1nccn1CC(F)(F)F)C(=O)c1ccc(F)c(F)c1`, the cytotoxicity at 10 µM was -0.394%.

Consider `Cc1noc(C)c1NS(=O)(=O)c1cc(C(=O)O)cc(Cl)c1Cl`, for which the cytotoxicity at 10 µM was determined as 6.14%.

For the molecule `C=C(C)COc1cccc(C(=O)N(C)C(C)c2c(C)n[nH]c2C)c1` (stereo unspecified), the cytotoxicity at 10 µM was found to be 2.8%.

With `CN(C)CCN(C)C(=O)c1ccccc1-n1cc(CN(C)C)cn1`, the cytotoxicity at 10 µM is -13.7%.

Consider `O=C1CN(c2ccc(CNC(=O)NCc3ccoc3)cc2)CCN1`, for which the cytotoxicity at 10 µM is -1.28%.

As to `CC(C)n1nc2c(cc1=O)CN(Cc1ccc(-n3cccn3)cc1)CC2`, the cytotoxicity at 10 µM was -145%.

Consider `CCNS(=O)(=O)C1CCN(C(=O)c2ccc(CC)o2)C1` (stereo unspecified), for which the cytotoxicity at 10 µM is 5.45%.

Take `O=C(c1ccc2[nH]ccc2c1)N1CCn2cc(CN3CCCC3)nc2C1`: the cytotoxicity at 10 µM is -78.2%.

On to `CSCC(C)(O)CNc1ncccc1I` (stereo unspecified), for which the cytotoxicity at 10 µM is -2.36%.

Consider `CN(CCCNC(=O)c1ccc(C#N)cc1)CC(F)(F)F`, for which the cytotoxicity at 10 µM worked out at 5.12%.

Consider `Cc1nc2ccc(Cl)cn2c1CN1CCN(S(=O)(=O)N2CCCC2)CC1`, for which the cytotoxicity at 10 µM came out at 16.6%.

Take `Cc1cc(C)cc(CN2C[C@@H]3OCCN(S(=O)(=O)N(C)C)[C@@H]3C2)c1`: the cytotoxicity at 10 µM was determined as 8.28%.

Regarding `CCCn1nc2c(cc1=O)CN(CC(=O)Nc1cc(C)no1)CC2`, the cytotoxicity at 10 µM was -4.59%.

Regarding `NC(=O)C1(Cc2ccc(-c3ccccc3)cc2)CCCNC1` (stereo unspecified), the cytotoxicity at 10 µM was 0.772%.

On to `CS(=O)(=O)N1CCN(C(=O)CCC2CCCO2)CC1` (stereo unspecified), for which the cytotoxicity at 10 µM worked out at 0.815%.

Turning to `COc1ccc(-c2noc([C@@H]3C[C@H](NC(=O)NC(C)C)CN3C)n2)cc1`, the cytotoxicity at 10 µM is -1.47%.

For the molecule `Cn1cccc1C(=O)N1CCO[C@@H]2CN(Cc3ccco3)C[C@@H]2C1`, the cytotoxicity at 10 µM was -97.3%.

In the case of `O=C(Cc1cccc(F)c1F)NC1COc2ccccc2C1=O` (stereo unspecified), the cytotoxicity at 10 µM was determined as 10.4%.

Take `CNC(=O)[C@H]1C[C@H]2OCC[C@H]2N(CCOc2ccc(Cl)cc2)C1`: the cytotoxicity at 10 µM is -104%.

Turning to `Cc1nn(C)c(C)c1NC(=O)c1cccc(CN2CCS(=O)(=O)CC2)c1`, the cytotoxicity at 10 µM is -15.8%.

`COc1ccc(OC)c(C(O)CN2CC(n3cccn3)C2)c1` (stereo unspecified): the cytotoxicity at 10 µM is -8.42%.

In the case of `CN(C)c1ncnc2c1CCN(S(=O)(=O)c1cccc(Cl)c1Cl)C2`, the cytotoxicity at 10 µM stood at 10.4%.

Regarding `Cc1ccc2cc(C3(O)CCN(C(=O)CSC(C)C)CC3)ccc2n1`, the cytotoxicity at 10 µM is 22%.

With `CCN(CC)CCn1cc(NC(=O)c2ccccc2OC)cn1`, the cytotoxicity at 10 µM came out at 7.04%.

In the case of `CCC(=O)N1CCC(c2ncc(C(=O)Nc3ccccc3)c(C)n2)C1` (stereo unspecified), the cytotoxicity at 10 µM was found to be 6.96%.

Turning to `Cc1cc(C)n(CCN2CCN(C(=O)c3cc4ccccc4o3)CC2)n1`, the cytotoxicity at 10 µM is -3.97%.

On to `O=S1(=O)CCC(N(Cc2nc3ccccc3o2)Cc2cccs2)C1` (stereo unspecified), for which the cytotoxicity at 10 µM is -3.08%.

For the molecule `Cc1nc(NCc2nonc2C)cc(C(C)Cn2nc(C)c(C)c2C)n1` (stereo unspecified), the cytotoxicity at 10 µM is 7.03%.

With `O=C(NCC(O)COc1ccccc1)Nc1nncs1` (stereo unspecified), the cytotoxicity at 10 µM amounted to 0.555%.

`Cc1nc(CNC(C)c2cccc(S(=O)(=O)N(C)C)c2)no1` (stereo unspecified): the cytotoxicity at 10 µM came to 0.956%.

On to `O=C(Cc1ccc(S(=O)(=O)C(F)F)cc1)N1CCCC1`, for which the cytotoxicity at 10 µM was -13.5%.

As to `O=C(NCCCn1ccnc1)C1COCC(=O)N1Cc1ccccc1` (stereo unspecified), the cytotoxicity at 10 µM is 12.3%.

Take `CC(C(=O)NC(C)(C)C)N1CCC(C(=O)Nc2cnccn2)CC1` (stereo unspecified): the cytotoxicity at 10 µM was -1.36%.

As for `CCC(CN1CCCC1)n1cncc1-c1cnn(-c2ccccc2)c1` (stereo unspecified), the cytotoxicity at 10 µM was 5.87%.

Take `CC1=C[C@@H](CC#N)[C@H](C(C)C)C[C@H]1CC(=O)N1CCN(C)CC1`: the cytotoxicity at 10 µM was -4.42%.

Regarding `O=C(c1ccnc(N2CCOC(C(F)(F)F)C2)c1)N1CCOCC1` (stereo unspecified), the cytotoxicity at 10 µM was determined as 2.52%.

For the origin of these results see ChEMBL document CHEMBL4513216, “Probing the Open Global Health Chemical Diversity Library for Multistage-Active Starting Points for Next-Generation Antimalarials” (ACS Infect Dis, 2020).
